ChEMBL document CHEMBL1287658, “Reinvestigation of structure-activity relationship of methoxylated chalcones as antimalarials: synthesis and evaluation of 2,4,5-trimethoxy substituted patterns as lead candidates derived from abundantly available natural β-asarone” (Eur J Med Chem, 2010)
Activity calls are given as the source filed them. No cut-off for these calls is given here.

Experiments:
Plasmodium falciparum [1] = assay: Inhibition of Plasmodium falciparum-mediated human hemoglobin degradation at 100 uM; type: functional, organism-based
Plasmodium falciparum [2] = assay: Antimalarial activity against chloroquine-sensitive Plasmodium falciparum 3D7 infected in human O+ erythrocytes after 72 hrs by SYBR Green-1 fluorescence based assay; type: functional, organism-based; details: 3D7, 72 h
How it was run: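 P. falciparum 3D7 kept in O+ human erythrocytes, 4% hematocrit, RPMI 1640 with Albumax, hypoxanthine and gentamicin, 37 °C under 5% O2/5% CO2/90% N2. Sorbitol-synchronized rings were plated at 2% hematocrit, 1% parasitemia with drug 0–10^-4 M (0.4% DMSO final), triplicate wells, 72 h. SYBR Green I read at ex 497/em 520 nm. IC50 by visual matching of 50% growth inhibition.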

[3] = Selectivity index, ratio of TC50 for mice (Mus musculus) L929 cells to IC50 for Plasmodium falciparum 3D7; type: toxicity, cell-based
How it was run: (§1)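 Selectivity index was TC50 (24 h MTT in HeLa or L929) divided by IC50 against 3D7 (72 h SYBR Green I growth assay).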

Plasmodium falciparum [4] = assay: Resistance index, ratio of IC50 for Plasmodium falciparum Dd2 to IC50 for Plasmodium falciparum 3D7; type: functional
How it was run: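 Ratio of IC50 against Dd2 to IC50 against 3D7. Both IC50s come from the same 72 h SYBR Green I assay: sorbitol-synchronised rings, 2% hematocrit, 1% parasitemia, 0 to 10^-4 M in triplicate, 0.4% final DMSO. Each IC50 taken by visual matching of 50% growth inhibition.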

[5] = Selectivity index, ratio of TC50 for human HeLa cells to IC50 for Plasmodium falciparum 3D7; type: toxicity, cell-based; how it was run: as §1
Plasmodium falciparum [6] = assay: Antimalarial activity against chloroquine-resistant Plasmodium falciparum Dd2 infected in human O+ erythrocytes after 72 hrs by SYBR Green-1 fluorescence based assay; type: functional, organism-based; details: Dd2, 72 h
How it was run: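 Ring-stage culture (5% sorbitol synchronised) plated at 2% hematocrit, 1% parasitemia in RPMI 1640 with 0.5% Albumax, hypoxanthine, gentamicin; 37 °C, 5% O2/5% CO2/90% N2. Compounds from DMSO stock, final 0.4% DMSO, 0 to 10^-4 M, triplicate wells. 72 h, then SYBR Green I fluorescence (ex 497/em 520 nm). IC50 by visual matching of 50% growth inhibition.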

HeLa = assay: Cytotoxicity against human HeLa cells assessed as cell viability after 24 hrs by MTT assay; type: cell-based
How it was run: (§2)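 HeLa and L929 cells were grown in RPMI with 10% FBS, seeded at 10⁴ cells/well overnight, then exposed to drug for 24 h at 37 °C, 5% CO2. DMSO at 10% final was the positive control. MTT was added for 4 h, then formazan was dissolved in DMSO and read at 570 nm. TC50 was taken from dose-response curves.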

L929 = assay: Cytotoxicity against mouse L929 cells assessed as cell viability after 24 hrs by MTT assay; type: cell-based; details: l929, 24 h; how it was run: as §2

SMILES	inhibition (Plasmodium falciparum [1])	IC50 (Plasmodium falciparum [2]) [µM]	further results
O=C(/C=C/c1ccc(Cl)cc1)c1ccc2c(c1)OCO2	inactive	97.9	–
O=C(/C=C/c1ccc(Cl)cc1)c1ccc(O)cc1	inactive	30	–
COc1ccc(C(=O)/C=C/c2ccc(Cl)cc2)cc1	inactive	88	–
COc1cc(OC)c(C(CC(=O)c2ccc(Cl)cc2)c2c[nH]c3ccccc23)cc1OC (centres undefined)	inactive	8.6	–
COc1cc(OC)c(OC)cc1/C=C/C(=O)c1ccc(Cl)cc1	inactive	4	selectivity ratio [3]: 8.3; Ratio IC50 (Plasmodium falciparum [4]): 1.7; selectivity ratio [5]: 9; IC50 (Plasmodium falciparum [6]): 6.9 µM
O=C(/C=C/c1ccc(Cl)cc1)c1ccc(Cl)cc1 [4',4-DICHLOROCHALCONE]	inactive	65	–
O=C(/C=C/c1ccc(Cl)cc1)c1ccc([N+](=O)[O-])cc1	inactive	78	–
COc1cc(OC)c(OC)cc1/C=C/C(=O)c1ccc(Br)cc1	inactive	1.8	selectivity ratio [3]: 55.6; Activity (HeLa): Non-toxic; Ratio IC50 (Plasmodium falciparum [4]): 2.8; selectivity ratio [5]: 31.7; IC50 (Plasmodium falciparum [6]): 5 µM; Activity (L929): Non-toxic
COc1cc(OC)c(OC)cc1/C=C/C(=O)c1ccc([N+](=O)[O-])cc1	inactive	> 200	–
COc1ccc(/C=C/C(=O)c2ccc(Cl)cc2)c(OC)c1	inactive	6	selectivity ratio [3]: 14.6; Ratio IC50 (Plasmodium falciparum [4]): 1.1; selectivity ratio [5]: > 16.6; IC50 (Plasmodium falciparum [6]): 6.8 µM
O=C(/C=C/c1ccco1)c1ccc([N+](=O)[O-])cc1	inactive	> 200	–
COc1ccc(C(=O)/C=C/c2ccc(Cl)c(Cl)c2)cc1	inactive	> 200	–
COc1ccc(C(=O)/C=C/c2cc(OC)c(OC)cc2OC)cc1	inactive	11.5	–
COc1ccc(/C=C/C(C)=O)c(OC)c1	inactive	48.5	–
COc1cc(OC)c(OC)cc1CCC(O)c1ccc(Cl)cc1 (centres undefined)	inactive	50	–
COc1cc(OC)c(OC)cc1/C=C/C(=O)c1ccc(I)cc1	inactive	2	selectivity ratio [3]: > 50; Activity (HeLa): Non-toxic; Ratio IC50 (Plasmodium falciparum [4]): 3.7; selectivity ratio [5]: 50; IC50 (Plasmodium falciparum [6]): 7.5 µM; Activity (L929): Non-toxic
COc1cc(OC)c(/C=C/C(=O)c2ccc(Cl)cc2)c(OC)c1	inactive	8	–

SMILES	inhibition (Plasmodium falciparum [1])	IC50 (Plasmodium falciparum [2]) [µM]	further results
COc1cc(OC)c(OC)cc1/C=C/C(=O)c1ccc(-c2ccc(Br)cc2)cc1	inactive	47	–
O=C(/C=C/c1cccs1)c1ccc([N+](=O)[O-])cc1	inactive	170	–
C=CCn1cc(/C(=C\C(=O)c2ccc(Br)cc2)c2cc(OC)c(OC)cc2OC)c2ccccc21	inactive	17.5	–
COc1cc(OC)c(OC)cc1/C=C/C(=O)c1ccc(Cl)c(Cl)c1	inactive	> 20	–
C=CCOc1ccc(C(=O)/C=C/c2ccc(Cl)cc2)cc1	inactive	75	–
C=CC(C)(C)c1cc(/C=C/C(=O)c2ccc(O)cc2)c(OC)cc1O [LICOAGROCHACONE A]	inactive	4.1	–
O=C(/C=C/c1ccc(Cl)cc1)c1ccc(Br)cc1	inactive	50	–
COc1cc(OC)c(OC)cc1/C=C/C(=O)c1ccc(C#N)cc1	inactive	> 100	–
COc1ccc(/C=C/C(=O)c2ccc(Cl)cc2)cc1	inactive	28.8	–
COc1cc(OC)c(OC)cc1/C=C/C=C/C(=O)c1ccc(Br)cc1	inactive	12.2	–
COc1cc(OC)c(OC)cc1/C=C/C(=O)c1ccc(OC)c(OC)c1OC	inactive	7.8	–
COc1cc(OC)c(OC)cc1/C=C/C(=O)/C=C/c1ccc(Br)cc1	inactive	18	–
C=CCn1cc(C(CC(=O)c2ccc(Cl)cc2)c2cc(OC)c(OC)cc2OC)c2ccccc21 (centres undefined)	inactive	8.4	–
CCN(CC)CCCC(C)Nc1ccnc2cc(Cl)ccc12 (centres undefined)	inactive	–	–
COc1cc(/C=C/C(=O)c2ccc(Cl)cc2)cc(OC)c1OC	inactive	4.6	selectivity ratio [3]: 2.8; Ratio IC50 (Plasmodium falciparum [4]): 2.5; selectivity ratio [5]: 3; IC50 (Plasmodium falciparum [6]): 11.5 µM
COc1cc(OC)c(OC)cc1CCC(=O)c1ccc(Cl)cc1	inactive	64	–
